According to ChEMBL document CHEMBL5236602, “Synthesis and Characterization of NUC-7738, an Aryloxy Phosphoramidate of 3'-Deoxyadenosine, as a Potential Anticancer Agent” (J Med Chem, 2022):
Activity calls are given as the source filed them. The rule behind the calls is not given here.

Legend:
[1] = system: MCF7; assay: Cytotoxicity against human MCF7 cells assessed as cell death incubated for 72 hrs by MTS assay; type: functional; settings: read-out: LC50 (the source's name)
In short: (§1)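 Contracted MTS assay. Cells seeded the day before treatment and exposed 72 h to nine serial concentrations (3.16-fold steps, top 198 μM), tested in duplicate. MTS added, then 4 h at 37 °C and absorbance read. LC50 is the concentration killing 50% of cells. MI% is the maximum inhibition over the tested range.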

[2] = system: KG-1; assay: Cytotoxicity against human KG-1 cells assessed as maximum cell growth inhibition incubated for 72 hrs by MTS assay relative to control; type: functional
In short: (§2)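 Cells from the 20-line panel were seeded the day before dosing, then exposed to compound for 72 h. MTS was added, followed by 4 h at 37 °C, and absorbance was read. Nine serial 3.16-fold dilutions were tested, top 198 μM, in duplicate. MI% is the maximum inhibitory effect across the tested concentration range.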

[3] = system: RL; assay: Cytotoxicity against deoxynucleotidyl transferase-negative human RL cells assessed as cell death preincubated with adenosine kinase inhibitor, A-134974 for 5 mins followed by compound addition and […]; type: functional, cell-based
[4] = system: SW-620; assay: Cytotoxicity against human SW620 cells assessed as maximum cell growth inhibition incubated for 72 hrs by MTS assay relative to control; type: functional; in short: as §2
[5] = system: Z-138; assay: Cytotoxicity against human Z138 cells assessed as maximum cell growth inhibition incubated for 72 hrs by MTS assay relative to control; type: functional; in short: as §2
[6] = system: HL-60; assay: Cytotoxicity against human HL-60 cells assessed as maximum cell growth inhibition incubated for 72 hrs by MTS assay relative to control; type: functional; in short: as §2
[7] = system: MV4-11; assay: Cytotoxicity against human MV4-11 cells assessed as maximum cell growth inhibition incubated for 72 hrs by MTS assay relative to control; type: functional; in short: as §2
[8] = Prodrug conversion in human CCRF-CEM cells assessed as fold increase in 3'-dATP level at 50 uM incubated for 2 hrs by LC-MS/MS analysis relative to 3'-Deoxyadenosine; type: ADME, cell-based
[9] = system: HL-60; assay: Cytotoxicity against human HL-60 cells assessed as cell death incubated for 72 hrs by MTS assay; type: functional; settings: read-out: LC50 (the source's name); in short: as §1
[10] = system: RL; assay: Cytotoxicity against deoxynucleotidyl transferase-negative human RL cells assessed as cell death preincubated with adenosine deaminase inhibitor, EHNA for 5 mins followed by compound addition and […]; type: functional, cell-based
[11] = system: Z-138; assay: Cytotoxicity against human Z138 cells assessed as cell death incubated for 72 hrs by MTS assay; type: functional; settings: read-out: LC50 (the source's name); in short: as §1
[12] = Metabolic stability in pooled cryopreserved human hepatocytes assessed as half life at 1 uM incubated for 60 mins by HPLC-MS/MS analysis; type: ADME, cell-based, Hepatocyte
In short: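 Pooled cryopreserved human hepatocytes were thawed, washed and resuspended in Krebs–Henseleit buffer, pH 7.3. Compound was added at 1 μM final and incubated 0 and 60 min at 37 °C/5% CO2. Reactions were stopped with acetonitrile, centrifuged, and the supernatant analysed by HPLC-MS/MS.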

[13] = system: RPMI-8226; assay: Cytotoxicity against human RPMI-8226 cells assessed as maximum cell growth inhibition incubated for 72 hrs by MTS assay relative to control; type: functional; in short: as §2
[14] = system: Leukemic stem cell; assay: Cytotoxicity against human leukemic stem cells (Lin-/CD34+/CD38-/CD123+) in myeloid leukemia cell line KG-1a assessed as reduction in LSC population at >1 uM incubated for 72 hrs
[15] = system: HEL 92.1.7; assay: Cytotoxicity against human HEL 92.1.7 cells assessed as cell death incubated for 72 hrs by MTS assay; type: functional; settings: read-out: LC50 (the source's name); in short: as §1
[16] = system: HepG2; assay: Cytotoxicity against human HepG2 cells assessed as cell death incubated for 72 hrs by MTS assay; type: functional; settings: read-out: LC50 (the source's name); in short: as §1
[17] = system: THP-1; assay: Cytotoxicity against human THP-1 cells assessed as maximum cell growth inhibition incubated for 72 hrs by MTS assay relative to control; type: functional; in short: as §2
[18] = system: MV4-11; assay: Cytotoxicity against human MV4-11 cells assessed as cell death incubated for 72 hrs by MTS assay; type: functional; settings: read-out: LC50 (the source's name); in short: as §1
[19] = system: SW-620; assay: Cytotoxicity against human SW620 cells assessed as cell death incubated for 72 hrs by MTS assay; type: functional; settings: read-out: LC50 (the source's name); in short: as §1
[20] = system: MOLT-4; assay: Cytotoxicity against human MOLT-4 cells assessed as cell death incubated for 72 hrs by MTS assay; type: functional; settings: read-out: LC50 (the source's name); in short: as §1
[21] = system: HT-29; assay: Cytotoxicity against human HT-29 cells assessed as cell death incubated for 72 hrs by MTS assay; type: functional; settings: read-out: LC50 (the source's name); in short: as §1
[22] = system: RPMI-8226; assay: Cytotoxicity against human RPMI-8226 cells assessed as cell death incubated for 72 hrs by MTS assay; type: functional; settings: read-out: LC50 (the source's name); in short: as §1
[23] = system: NCI-H929; assay: Cytotoxicity against human NCI-H929 cells assessed as cell death incubated for 72 hrs by MTS assay; type: functional; settings: read-out: LC50 (the source's name); in short: as §1
[24] = system: HEL 92.1.7; assay: Cytotoxicity against human HEL 92.1.7 cells assessed as maximum cell growth inhibition incubated for 72 hrs by MTS assay relative to control; type: functional; in short: as §2
[25] = system: Jurkat; assay: Cytotoxicity against human Jurkat cells assessed as maximum cell growth inhibition incubated for 72 hrs by MTS assay relative to control; type: functional; in short: as §2
[26] = system: KG-1; assay: Cytotoxicity against human KG-1 cells assessed as cell death incubated for 72 hrs by MTS assay; type: functional; in short: as §1
[27] = system: CCRF-CEM; assay: Potency index, ratio of 3'-Deoxyadenosine LC50 to test compound LC50 for cytotoxicity against human CCRF-CEM cells assessed as cell death incubated for 72 hrs by MTS assay; type: functional
[28] = system: K562; assay: Potency index, ratio of 3'-Deoxyadenosine LC50 to test compound LC50 for cytotoxicity against human K562 cells assessed as cell death incubated for 72 hrs by MTS assay; type: functional
[29] = system: MOLT-4; assay: Cytotoxicity against human MOLT-4 cells assessed as maximum cell growth inhibition incubated for 72 hrs by MTS assay relative to control; type: functional; in short: as §2
[30] = system: MCF7; assay: Cytotoxicity against human MCF7 cells assessed as maximum cell growth inhibition incubated for 72 hrs by MTS assay relative to control; type: functional; in short: as §2
[31] = system: NCI-H929; assay: Cytotoxicity against human NCI-H929 cells assessed as maximum cell growth inhibition incubated for 72 hrs by MTS assay relative to control; type: functional; in short: as §2
[32] = system: HL-60; assay: Potency index, ratio of 3'-Deoxyadenosine LC50 to test compound LC50 for cytotoxicity against human HL-60 cells assessed as cell death incubated for 72 hrs by MTS assay; type: functional
[33] = system: K562; assay: Cytotoxicity against human K562 cells assessed as maximum cell growth inhibition incubated for 72 hrs by MTS assay relative to control; type: functional; in short: as §2
[34] = system: MIA PaCa-2; assay: Cytotoxicity against human MIA PaCa-2 cells assessed as cell death incubated for 72 hrs by MTS assay; type: functional; settings: read-out: LC50 (the source's name); in short: as §1
[35] = system: CCRF-CEM; assay: Cytotoxicity against human CCRF-CEM cells assessed as cell death incubated for 72 hrs by MTS assay; type: functional; settings: read-out: LC50 (the source's name); in short: as §1
[36] = system: BXPC-3; assay: Cytotoxicity against human BXPC-3 cells assessed as maximum cell growth inhibition incubated for 72 hrs by MTS assay relative to control; type: functional; in short: as §2
[37] = system: Jurkat; assay: Potency index, ratio of 3'-Deoxyadenosine LC50 to test compound LC50 for cytotoxicity against human Jurkat cells assessed as cell death incubated for 72 hrs by MTS assay; type: functional
[38] = Cytotoxicity against human HS 445 cells assessed as maximum cell growth inhibition incubated for 72 hrs by MTS assay relative to control; type: functional; in short: as §2
[39] = system: CCRF-CEM; assay: Cytotoxicity against deoxynucleotidyl transferase-positive human CCRF-CEM cells assessed as cell death preincubated with adenosine deaminase inhibitor, EHNA for 5 mins followed by compound addition and […]; type: functional, cell-based
[40] = system: BXPC-3; assay: Cytotoxicity against human BXPC-3 cells assessed as cell death incubated for 72 hrs by MTS assay; type: functional; settings: read-out: LC50 (the source's name); in short: as §1

Structure (SMILES): C[C@@H](NP(=O)(OC[C@@H]1C[C@@H](O)[C@H](n2cnc3c(N)ncnc32)O1)Oc1cccc2ccccc12)C(=O)OCc1ccccc1 (stereo not given in full)
- CC50 [1]: 1.39 µM
- Imax [2]: 100%
- Activity [3]: Active
- Imax [4]: 93%
- Imax [5]: 100%
- Imax [6]: 100%
- Imax [7]: 99%
- fold change (FC) [8]: 3
- CC50 [9]: 6.37 µM
- Activity [10]: Active
- CC50 [11]: 6.32 µM
- half-life at 1 µM [12]: 43.4 min
- Imax [13]: 102%
- Activity [14]: inactive
- CC50 [15]: 2.94 µM
- CC50 [16]: 11.5 µM
- Imax [17]: 99%
- CC50 [18]: 1.48 µM
- CC50 [19]: 11.4 µM
- CC50 [20]: 0.32 µM
- CC50 [21]: 7.52 µM
- CC50 [22]: 19 µM
- CC50 [23]: 3.38 µM
- Imax [24]: 98%
- Imax [25]: 100%
- LC50 [26]: 11.03 µM
- RatioLC50 [27]: 3
- RatioLC50 [28]: 3
- Imax [29]: 100%
- Imax [30]: 99%
- Imax [31]: 99%
- RatioLC50 [32]: 3
- Imax [33]: 97%
- CC50 [34]: 3.73 µM
- CC50 [35]: 1.17 µM
- Imax [36]: 90%
- RatioLC50 [37]: 200
- Imax [38]: 96%
- Activity [39]: Active
- CC50 [40]: 74 µM
